{"source": "ChEMBL document CHEMBL3351599", "about": "“Extending the N-linked aminopiperidine class to the mycobacterial gyrase domain: pharmacophore mapping from known antibacterial leads” (Eur J Med Chem, 2014)", "key": {"[1]": {"test": "(§1) Inhibition of Mycobacterium tuberculosis GyrA/GyrB using relaxed pBR322 as substrate after 30 mins by DNA supercoiling assay"}, "[2]": {"system": "Mycobacterium tuberculosis", "test": "as §1"}, "[3]": {"system": "Mycobacterium tuberculosis", "test": "Antimycobacterial activity against Mycobacterium tuberculosis H37Rv after 7 days by microplate alamar blue assay", "format": "functional", "conditions": "168 h", "outline": "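M. tuberculosis H37Rv inoculum taken from fresh LJ medium, resuspended in 7H9-S (7H9 broth, 0.1% casitone, 0.5% glycerol, OADC), adjusted to McFarland No. 1 and diluted 1:20. Two-fold serial dilutions were tested over a range of 25 to 0.78. Plates were incubated 7 days at 37 °C, then alamar blue was added and incubated overnight. Blue-to-pink colour change read as growth; MIC determined.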"}, "[4]": {"test": "Cytotoxicity against mouse RAW264.7 cells at 100 uM after 48 hrs by MTT assay", "format": "cell-based", "conditions": "read-out: INH", "outline": "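Cells seeded at 5 × 10⁵ per well with test compound at a range of concentrations. Incubated 48 h at 37 °C under 5% CO₂/[…]. MTT reagent (10 mg mL⁻¹ stock) added about 4 h before the end. Plate centrifuged, supernatant removed and formazan dissolved in DMSO. Absorbance read at 560 nm against a blank. Triplicate wells per concentration.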"}, "[5]": {"test": "Selectivity index, ratio of CC50 for mouse RAW264.7 cells to MIC for Mycobacterium tuberculosis H37Rv", "format": "toxicity", "conditions": "read-out: Selectivity Index", "outline": "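Ratio of CC50 to MABA MIC against H37Rv. […] MTT was added 4 h before the end, formazan was dissolved in DMSO and absorbance read at 560 nm. Each concentration was run in triplicate.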"}, "[6]": {"system": "Mycobacterium tuberculosis", "test": "Inhibition of Mycobacterium tuberculosis GyrA/GyrB using relaxed pBR322 as substrate at 0.97 uM after 30 mins by DNA supercoiling assay", "outline": "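Gyrase supercoiling reaction: GyrA/GyrB heterotetramer (1 U), relaxed pBR322, 1 mM ATP, HEPES-KOH pH 7.9 buffer, 30 min at 37 °C. Compounds were tested in a series of 250, 62.5, 15.6, 3.9 and 0.97. Products were resolved on 1% agarose with ethidium staining, and inhibition was quantified relative to control.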"}}, "note": "pIC50: −log10 of the molar value."}
{"smiles": "COc1cnc2ccc(=O)n(CCN3CCC(NC(=O)Nc4ccc(F)cc4)CC3)c2c1", "values": [{"measurement": "pIC50", "setting": "[1]", "value": 7.11}, {"measurement": "inhibition", "setting": "[2]", "value": "Dose-dependent effect"}, {"measurement": "MIC", "setting": "[3]", "value": 0.62, "unit": "µM"}, {"measurement": "cytotoxicity at 48 h, 100 µM", "setting": "[4]", "value": 31.5, "unit": "%"}, {"measurement": "selectivity ratio", "setting": "[5]", "value": "> 161"}, {"measurement": "inhibition", "setting": "[6]", "value": "> 82", "unit": "%"}]}
{"smiles": "O=C(NCc1ccc(Cl)cc1)NC1CCN(CCn2c(=O)ccc3ncc(F)cc32)CC1", "values": [{"measurement": "pIC50", "setting": "[1]", "value": 5.54}, {"measurement": "MIC", "setting": "[3]", "value": 3.7, "unit": "µM"}, {"measurement": "cytotoxicity at 48 h, 100 µM", "setting": "[4]", "value": 42.7, "unit": "%"}, {"measurement": "selectivity ratio", "setting": "[5]", "value": "> 27"}, {"measurement": "inhibition", "setting": "[6]", "value": "> 92", "unit": "%"}]}
